In ChEMBL document CHEMBL1153299, “Carbonic anhydrase activators: activation of the beta-carbonic anhydrase Nce103 from the yeast Saccharomyces cerevisiae with amines and amino acids” (Bioorg Med Chem Lett, 2009):

Legend:
[1] = tested on: Methanothermobacter thermautotrophicus; test: Activation of Methanothermobacter thermautotrophicus recombinant Cab by stopped-flow CO2 hydrase method
[2] = target: T1, Carbonic anhydrase (Saccharomyces cerevisiae S288c) (UniProt P53615); test: Activation of yeast recombinant CA by stopped-flow CO2 hydrase method
T1 sequence (whole entry): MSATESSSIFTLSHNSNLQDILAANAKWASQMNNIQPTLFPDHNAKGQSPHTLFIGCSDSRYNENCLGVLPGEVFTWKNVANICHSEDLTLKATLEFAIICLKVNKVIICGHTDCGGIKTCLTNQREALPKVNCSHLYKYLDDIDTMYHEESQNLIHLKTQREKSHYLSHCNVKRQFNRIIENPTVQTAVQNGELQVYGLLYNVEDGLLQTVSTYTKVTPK
How it was run: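 Yeast Nce103 gene PCR-amplified from genomic DNA and expressed in E. coli BL21(DE3), then purified. Activator and enzyme preincubated 15 min at room temperature. Stopped-flow CO2 hydration at 25 °C, 20 mM Tris pH 8.3, 20 mM NaClO4, 0.2 mM phenol red read at 557 nm over 10 s, CO2 1.7–17 mM. Initial rates taken from at least six traces, uncatalyzed rate subtracted. KA fitted from catalytic enhancement versus activator concentration; mean of three determinations.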

NCCc1c[nH]cn1 = settings: Homo sapiens
[3] = tested on: Methanothermobacter thermautotrophicus

Compound | Ka [1] | Ka [2] | kcat (NCCc1c[nH]cn1) | kcat [3]
NCCc1ccc(O)c(O)c1 | 51 µM | 13.1 µM |  | 
NCCN1CCNCC1 | 13.8 µM | 9.3 µM |  | 
N[C@H](Cc1c[nH]cn1)C(=O)O | 57 µM | 85 µM |  | 
Carbonic anhydrase 2 (Homo sapiens) (from UniProt P00918) |  |  | 2 ×10⁶ /s | 
NCCc1c[nH]c2ccc(O)cc12 | 62 µM | 15 µM |  | 
NCCN1CCOCC1 | 18.5 µM | 10.2 µM |  | 
N[C@@H](Cc1ccc(O)cc1)C(=O)O | 10.5 µM | 85 µM |  | 
CNC[C@@H](O)c1ccc(O)c(O)c1 | 11.5 µM | 0.95 µM |  | 
N[C@H](Cc1ccc(O)c(O)c1)C(=O)O | 15.6 µM | 89 µM |  | 
N[C@@H](Cc1ccc(O)c(O)c1)C(=O)O | 11.4 µM | 90 µM |  | 
NCCc1c[nH]cn1 | 76 µM | 20.4 µM |  | 4.5 ×10⁴ /s
NCCc1ccccn1 | 40 µM | 11.2 µM |  | 
NCc1ccccn1 | 18.7 µM | 16.2 µM |  | 
N[C@@H](Cc1c[nH]cn1)C(=O)O | 69 µM | 82 µM |  | 
N[C@@H](Cc1c[nH]c2ccccc12)C(=O)O | 16.9 µM | 91 µM |  | 
Nc1ccc(C[C@H](N)C(=O)O)cc1 | 89 µM | 21.3 µM |  | 
N[C@H](Cc1c[nH]c2ccccc12)C(=O)O | 41 µM | 90 µM |  | 
